Reference: ChEMBL document CHEMBL4028865, “Targeted Polypharmacology: Discovery of a Highly Potent Non-Hydroxamate Dual Matrix Metalloproteinase (MMP)-10/-13 Inhibitor” (J Med Chem, 2017)

What was measured:
[1] = target: T1, Stromelysin-2 (Homo sapiens, UniProt P09238); experiment: Inhibition of MMP10 (unknown origin) assessed as residual activity at 10 uM using (5-FAM/QX) FRET peptide as substrate by fluorescence assay relative to control
In short: (§1)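 Residual enzyme activity read at a single 10 μM inhibitor concentration, in duplicate. Fluorescence assay on cleavage of the QXL520/5-FAM FRET peptide. Buffer was 50 mM HEPES pH 7.5 with 10 mM CaCl₂, 0.01% Brij-35 and 0.1 mg/ml BSA. GM6001 served as control inhibitor. Same assay system as the IC50 determinations.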
Target sequence in this assay (P09238 99-476 limits assumed): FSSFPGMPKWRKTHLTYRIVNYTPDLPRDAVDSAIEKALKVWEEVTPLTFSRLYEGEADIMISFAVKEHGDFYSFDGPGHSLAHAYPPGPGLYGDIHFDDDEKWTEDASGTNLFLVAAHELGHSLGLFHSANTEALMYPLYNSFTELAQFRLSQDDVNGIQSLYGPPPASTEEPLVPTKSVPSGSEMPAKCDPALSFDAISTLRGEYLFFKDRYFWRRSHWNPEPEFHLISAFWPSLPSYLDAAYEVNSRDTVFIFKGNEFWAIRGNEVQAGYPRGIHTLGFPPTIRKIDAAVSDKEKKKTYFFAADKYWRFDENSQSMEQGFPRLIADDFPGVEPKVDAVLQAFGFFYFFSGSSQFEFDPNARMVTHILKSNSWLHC

[2] = target: T2, Collagenase 3 (Homo sapiens, UniProt P45452); experiment: Inhibition of C-terminal tagged human recombinant MMP13 catalytic domain expressed in Escherichia coli assessed as residual activity at 10 uM using (5-FAM/QX) FRET peptide as substrate by fluorescence assay relative to control; in short: as §1
[3] = target: T1, Stromelysin-2; experiment: Inhibition of MMP10 (unknown origin) assessed using (5-FAM/QX) FRET peptide as substrate by fluorescence assay
In short: (§2)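 IC50 from 10 concentrations in 3-fold dilution, starting at 10 μM or 100 μM, with two to six replicates. Run only for compounds leaving under 20% residual activity at 10 μM. Fluorescence read-out of QXL520/5-FAM FRET peptide cleavage in 50 mM HEPES pH 7.5, 10 mM CaCl₂, 0.01% Brij-35 and 0.1 mg/ml BSA. Four-parameter least-squares fit; GM6001 as control.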
Target sequence in this assay (P09238 whole entry): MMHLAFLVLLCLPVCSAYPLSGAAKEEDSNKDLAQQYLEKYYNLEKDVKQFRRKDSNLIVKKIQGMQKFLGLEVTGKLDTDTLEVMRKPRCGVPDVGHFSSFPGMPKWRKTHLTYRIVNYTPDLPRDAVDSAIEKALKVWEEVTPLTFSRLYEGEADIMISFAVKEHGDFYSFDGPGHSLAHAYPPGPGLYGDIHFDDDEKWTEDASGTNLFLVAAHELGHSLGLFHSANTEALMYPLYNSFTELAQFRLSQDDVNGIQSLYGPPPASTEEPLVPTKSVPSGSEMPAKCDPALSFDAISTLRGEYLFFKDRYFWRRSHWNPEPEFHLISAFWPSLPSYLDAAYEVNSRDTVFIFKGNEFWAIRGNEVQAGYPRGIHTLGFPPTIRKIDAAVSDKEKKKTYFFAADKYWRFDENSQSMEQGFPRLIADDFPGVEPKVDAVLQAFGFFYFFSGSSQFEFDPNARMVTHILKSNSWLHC

[4] = target: T2, Collagenase 3; experiment: Inhibition of C-terminal tagged human recombinant MMP13 catalytic domain expressed in Escherichia coli using (5-FAM/QX) FRET peptide as substrate by fluorescence assay; in short: as §2
[5] = target: T3, Interstitial collagenase (Homo sapiens) (UniProt P03956); experiment: Inhibition of MMP1 (unknown origin) assessed as residual activity at 10 uM using (5-FAM/QX) FRET peptide as substrate by fluorescence assay relative to control; in short: as §1
T3 sequence (whole entry): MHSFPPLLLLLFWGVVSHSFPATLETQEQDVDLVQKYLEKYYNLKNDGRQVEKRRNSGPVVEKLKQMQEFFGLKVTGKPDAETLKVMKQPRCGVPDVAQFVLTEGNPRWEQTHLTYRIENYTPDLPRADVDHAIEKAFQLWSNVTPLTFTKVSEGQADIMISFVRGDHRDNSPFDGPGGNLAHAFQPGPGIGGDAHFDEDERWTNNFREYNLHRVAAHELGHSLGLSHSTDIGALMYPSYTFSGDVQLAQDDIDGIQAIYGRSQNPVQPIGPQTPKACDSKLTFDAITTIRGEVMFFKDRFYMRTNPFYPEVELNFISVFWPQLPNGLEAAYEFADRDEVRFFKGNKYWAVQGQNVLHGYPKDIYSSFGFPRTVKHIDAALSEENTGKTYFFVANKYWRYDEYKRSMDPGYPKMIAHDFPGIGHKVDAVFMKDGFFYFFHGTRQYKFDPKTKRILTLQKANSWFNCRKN

[6] = target: 72 kDa type IV collagenase (Homo sapiens) (UniProt P08253); experiment: Inhibition of C-terminal tagged human recombinant MMP2 catalytic domain expressed in Escherichia coli assessed as residual activity at 10 uM using (5-FAM/QX) FRET peptide as substrate by fluorescence assay relative to control; in short: as §1
72 kDa type IV collagenase (Homo sapiens), sequence (P08253 110-660 limits assumed): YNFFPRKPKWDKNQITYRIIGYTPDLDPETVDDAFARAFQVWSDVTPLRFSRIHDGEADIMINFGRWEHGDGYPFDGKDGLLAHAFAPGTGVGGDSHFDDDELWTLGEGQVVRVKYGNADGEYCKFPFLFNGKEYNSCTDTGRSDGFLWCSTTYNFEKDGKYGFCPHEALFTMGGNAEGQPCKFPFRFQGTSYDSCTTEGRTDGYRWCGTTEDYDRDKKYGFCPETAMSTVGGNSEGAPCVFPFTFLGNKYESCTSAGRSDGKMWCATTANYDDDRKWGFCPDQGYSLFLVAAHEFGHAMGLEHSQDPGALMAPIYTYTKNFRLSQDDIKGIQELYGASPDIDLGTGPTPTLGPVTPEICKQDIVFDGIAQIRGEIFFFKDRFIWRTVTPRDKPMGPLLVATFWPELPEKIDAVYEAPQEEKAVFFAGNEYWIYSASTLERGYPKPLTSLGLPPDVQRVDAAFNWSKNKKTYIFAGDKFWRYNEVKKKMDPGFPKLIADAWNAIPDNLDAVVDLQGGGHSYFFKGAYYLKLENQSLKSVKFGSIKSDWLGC

[7] = target: Stromelysin-1 (Homo sapiens) (UniProt P08254); experiment: Inhibition of C-terminal tagged human recombinant MMP3 catalytic domain expressed in Escherichia coli assessed as residual activity at 10 uM using (5-FAM/QX) FRET peptide as substrate by fluorescence assay relative to control; in short: as §1
Stromelysin-1 (Homo sapiens), sequence (P08254 100-477 limits assumed): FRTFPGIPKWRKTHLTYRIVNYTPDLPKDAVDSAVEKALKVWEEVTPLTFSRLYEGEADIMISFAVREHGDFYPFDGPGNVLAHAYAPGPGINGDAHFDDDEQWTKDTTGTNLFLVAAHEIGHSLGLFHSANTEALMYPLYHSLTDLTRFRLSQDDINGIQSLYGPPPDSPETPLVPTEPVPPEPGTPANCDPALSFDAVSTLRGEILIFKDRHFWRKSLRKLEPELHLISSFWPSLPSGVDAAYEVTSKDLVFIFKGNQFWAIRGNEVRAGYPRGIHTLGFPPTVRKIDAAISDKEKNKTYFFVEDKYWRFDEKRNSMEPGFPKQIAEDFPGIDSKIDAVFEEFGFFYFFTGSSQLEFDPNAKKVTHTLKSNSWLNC

[8] = target: T4, Matrilysin (Homo sapiens) (UniProt P09237); experiment: Inhibition of C-terminal tagged human recombinant MMP7 catalytic domain expressed in Escherichia coli assessed as residual activity at 10 uM using (5-FAM/QX) FRET peptide as substrate by fluorescence assay relative to control; in short: as §1
T4 sequence (whole entry): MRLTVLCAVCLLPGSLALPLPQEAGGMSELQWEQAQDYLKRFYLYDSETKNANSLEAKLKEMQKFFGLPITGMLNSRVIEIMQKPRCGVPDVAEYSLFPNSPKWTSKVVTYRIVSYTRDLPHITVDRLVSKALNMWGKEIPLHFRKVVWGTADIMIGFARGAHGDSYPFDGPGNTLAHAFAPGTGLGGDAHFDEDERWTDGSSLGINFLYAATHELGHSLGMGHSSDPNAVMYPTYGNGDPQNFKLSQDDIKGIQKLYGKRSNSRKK

[9] = target: Neutrophil collagenase (Homo sapiens) (UniProt P22894); experiment: Inhibition of MMP8 (unknown origin) assessed as residual activity at 10 uM using (5-FAM/QX) FRET peptide as substrate by fluorescence assay relative to control; in short: as §1
Neutrophil collagenase (Homo sapiens), sequence (P22894 101-467 limits assumed): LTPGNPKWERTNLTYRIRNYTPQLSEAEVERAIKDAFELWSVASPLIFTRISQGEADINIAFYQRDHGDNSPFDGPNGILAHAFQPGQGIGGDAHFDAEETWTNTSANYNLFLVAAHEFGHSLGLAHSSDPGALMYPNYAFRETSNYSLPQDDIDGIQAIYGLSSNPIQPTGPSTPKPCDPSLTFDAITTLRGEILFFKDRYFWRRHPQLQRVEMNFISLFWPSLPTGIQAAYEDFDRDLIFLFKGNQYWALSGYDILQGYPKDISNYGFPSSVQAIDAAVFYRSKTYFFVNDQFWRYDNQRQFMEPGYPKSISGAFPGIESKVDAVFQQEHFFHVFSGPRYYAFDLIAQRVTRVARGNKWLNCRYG

[10] = target: Matrix metalloproteinase-9 (Homo sapiens) (UniProt P14780); experiment: Inhibition of MMP9 (unknown origin) assessed as residual activity at 10 uM using (5-FAM/QX) FRET peptide as substrate by fluorescence assay relative to control; in short: as §1
Matrix metalloproteinase-9 (Homo sapiens), sequence (P14780 whole entry, the tested form may be a part): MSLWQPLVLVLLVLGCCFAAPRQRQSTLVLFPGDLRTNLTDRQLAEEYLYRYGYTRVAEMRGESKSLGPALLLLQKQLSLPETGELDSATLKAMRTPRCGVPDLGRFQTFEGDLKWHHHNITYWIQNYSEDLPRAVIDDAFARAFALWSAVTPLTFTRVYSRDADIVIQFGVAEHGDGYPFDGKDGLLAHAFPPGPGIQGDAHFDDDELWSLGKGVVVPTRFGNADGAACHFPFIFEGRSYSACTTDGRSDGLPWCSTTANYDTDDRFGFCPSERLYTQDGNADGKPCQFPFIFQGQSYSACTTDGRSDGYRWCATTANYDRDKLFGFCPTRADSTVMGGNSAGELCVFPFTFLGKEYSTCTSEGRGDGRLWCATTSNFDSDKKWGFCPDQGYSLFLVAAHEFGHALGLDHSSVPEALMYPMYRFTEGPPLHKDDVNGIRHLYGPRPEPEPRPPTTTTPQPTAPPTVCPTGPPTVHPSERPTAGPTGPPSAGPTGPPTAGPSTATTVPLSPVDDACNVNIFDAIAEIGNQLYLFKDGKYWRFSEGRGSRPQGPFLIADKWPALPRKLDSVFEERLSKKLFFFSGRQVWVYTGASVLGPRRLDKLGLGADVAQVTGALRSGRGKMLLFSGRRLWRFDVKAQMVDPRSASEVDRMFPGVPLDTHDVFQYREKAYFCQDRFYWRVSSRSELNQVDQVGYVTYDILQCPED

[11] = target: Macrophage metalloelastase (Homo sapiens) (UniProt P39900); experiment: Inhibition of C-terminal tagged human recombinant MMP12 catalytic domain expressed in Escherichia coli assessed as residual activity at 10 uM using (5-FAM/QX) FRET peptide as substrate by fluorescence assay relative to control; in short: as §1
Macrophage metalloelastase (Homo sapiens), sequence (P39900 106-470 limits assumed): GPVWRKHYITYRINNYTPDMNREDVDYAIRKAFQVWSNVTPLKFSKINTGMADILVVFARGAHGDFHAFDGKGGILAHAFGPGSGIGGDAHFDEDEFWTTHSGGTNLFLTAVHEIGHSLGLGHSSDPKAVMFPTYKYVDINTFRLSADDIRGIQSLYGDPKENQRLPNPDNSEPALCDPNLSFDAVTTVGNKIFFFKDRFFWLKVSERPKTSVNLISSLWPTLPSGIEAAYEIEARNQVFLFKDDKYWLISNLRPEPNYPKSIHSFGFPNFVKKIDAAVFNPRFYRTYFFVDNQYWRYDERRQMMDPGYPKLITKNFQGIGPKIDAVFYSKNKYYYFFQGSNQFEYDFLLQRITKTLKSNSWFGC

[12] = target: Matrix metalloproteinase-14 (Homo sapiens) (UniProt P50281); experiment: Inhibition of C-terminal tagged human recombinant MMP14 catalytic domain expressed in Escherichia coli assessed as residual activity at 10 uM using (5-FAM/QX) FRET peptide as substrate by fluorescence assay relative to control; in short: as §1

SMILES | Activity [1] | Activity [2] | IC50 ([3]; read-out: IC50) | IC50 ([3]; read-out: pIC50 (converted)) | IC50 ([4]; read-out: IC50) | IC50 ([4]; read-out: pIC50 (converted)) | further results
COc1cc(CNC(=O)C#Cc2cn(Cc3ccc(-c4cnco4)cc3)c(=O)[nH]c2=O)ccc1F | 2.8% | 0.4% | 31 nM | 24.5 to 29.5 nM | 5 nM | 3.63 to 5.5 nM | Activity [5]: 100%; Activity [6]: 100%; Activity [7]: 37.3%; Activity [8]: 87.1%; Activity [9]: 96.7%; Activity [10]: 97.8%; Activity [11]: 88.5%; Activity [12]: 97.6%
COc1cc(CNC(=O)C#Cc2cn(Cc3ccc(C(=O)N4CCC[C@@H]4C(=O)O)cc3)c(=O)[nH]c2=O)ccc1F | 68.9% | 1.9% | – | – | – | – | –
COc1cc(CNC(=O)C#Cc2cn(Cc3ccc(S(=O)(=O)NC4CC4)cc3)c(=O)[nH]c2=O)ccc1F | 19.6% | 2.2% | 110 nM | 67.6 to 112 nM | 14 nM | 10.2 to 11.7 nM | –
COc1cc(CNC(=O)C#Cc2cn(Cc3ccc(S(=O)(=O)N(C)C)cc3)c(=O)[nH]c2=O)ccc1F | 47.9% | 5.8% | – | – | – | – | –
COc1cc(CNC(=O)C#Cc2cn(Cc3ccc(S(=O)(=O)NC(C)(C)C)cc3)c(=O)[nH]c2=O)ccc1F | 6.9% | 1.7% | 131 nM | 51.3 to 141 nM | 26 nM | 12 to 20.9 nM | –
O=C(O)CCCOc1cccc(CNC(=O)C#Cc2cn(Cc3ccc(C(=O)O)cc3)c(=O)[nH]c2=O)c1 | – | – | 8400 nM | – | – | – | –
COc1cc(CNC(=O)C#Cc2cn(Cc3ccc(S(=O)(=O)N4CCOCC4)cc3)c(=O)[nH]c2=O)ccc1F | 15.7% | 1.2% | 1930 nM | 759 to 1700 nM | 66 nM | 16.2 to 36.3 nM | –
COc1cc(CNC(=O)C#Cc2cn(Cc3ccc(S(N)(=O)=O)cc3)c(=O)[nH]c2=O)ccc1F | 19.1% | 3.9% | 7380 nM | 4790 to 18200 nM | 258 nM | 204 to 324 nM | –
COc1cccc(CNC(=O)c2nc3scc(COCc4ccc(C(=O)O)cc4)c3c(=O)[nH]2)c1 [T-26c] | – | – | 358 nM | 309 to 407 nM | 0.19 nM | 0.138 to 0.275 nM | –
CNS(=O)(=O)c1ccc(Cn2cc(C#CC(=O)NCc3ccc(F)c(OC)c3)c(=O)[nH]c2=O)cc1 | 12.8% | 1.8% | 531 nM | 407 to 676 nM | 35 nM | 25.7 to 40.7 nM | –
COC(=O)[C@H]1CCCN1C(=O)c1ccc(Cn2cc(C#CC(=O)NCc3ccc(F)c(OC)c3)c(=O)[nH]c2=O)cc1 | 17.5% | 1.8% | 2050 nM | 1260 to 4900 nM | 175 nM | 209 to 219 nM | –
COc1cc(CNC(=O)C#Cc2cn(Cc3ccc(C(=O)NC4CC4)cc3)c(=O)[nH]c2=O)ccc1F | 30.8% | 5.9% | – | – | – | – | –
COc1cc(CNC(=O)C#Cc2cn(Cc3ccc(S(=O)(=O)NC(C)C)cc3)c(=O)[nH]c2=O)ccc1F | 10.2% | 2.2% | 147 nM | 67.6 to 141 nM | 25 nM | 15.1 to 34.7 nM | –
COc1cc(CNC(=O)C#Cc2cn(Cc3ccc(C(=O)N(C)C)cc3)c(=O)[nH]c2=O)ccc1F | 7.1% | 1.4% | 243 nM | 186 to 589 nM | 89 nM | 70.8 to 110 nM | –
COC(=O)CNS(=O)(=O)c1ccc(Cn2cc(C#CC(=O)NCc3ccc(F)c(OC)c3)c(=O)[nH]c2=O)cc1 | 14.3% | 2.1% | 485 nM | 245 to 437 nM | 32 nM | 15.1 to 34.7 nM | –

Second part, led by results:

Activity [1] | Activity [2] | IC50 ([3]; read-out: IC50) | IC50 ([3]; read-out: pIC50 (converted)) | IC50 ([4]; read-out: IC50) | IC50 ([4]; read-out: pIC50 (converted)) | SMILES | further results
55.7% | 13.3% | – | – | – | – | COc1cc(CNC(=O)C#Cc2cn(Cc3ccc(C(=O)NC(C)(C)C)cc3)c(=O)[nH]c2=O)ccc1F | –
13.9% | 4.4% | 1210 nM | 4790 to 18200 nM | 111 nM | 77.6 to 162 nM | COc1cc(CNC(=O)C#Cc2cn(Cc3ccc(C(N)=O)cc3)c(=O)[nH]c2=O)ccc1F | –
15.4% | 7.5% | 635 nM | 479 to 832 nM | 86 nM | 67.6 to 112 nM | CNC(=O)c1ccc(Cn2cc(C#CC(=O)NCc3ccc(F)c(OC)c3)c(=O)[nH]c2=O)cc1 | –
56.6% | 14.2% | – | – | – | – | COc1cc(CNC(=O)C#Cc2cn(Cc3ccc(C(=O)NC(C)C)cc3)c(=O)[nH]c2=O)ccc1F | –
28.5% | 0.8% | – | – | – | – | COc1cc(CNC(=O)C#Cc2cn(Cc3ccc(C(=O)N[C@@H](C)C(=O)O)cc3)c(=O)[nH]c2=O)ccc1F | –
18% | 4.6% | 506 nM | 457 to 562 nM | 128 nM | 100 to 158 nM | COC(=O)c1ccc(Cn2cc(C#CC(=O)NCc3ccc(F)c(OC)c3)c(=O)[nH]c2=O)cc1 | –
14.2% | 2.6% | 347 nM | 275 to 398 nM | 58 nM | 44.7 to 72.4 nM | COc1cc(CNC(=O)C#Cc2cn(Cc3ccc(C(=O)NCCO)cc3)c(=O)[nH]c2=O)ccc1F | –
21.9% | 3.9% | – | – | – | – | COC(=O)[C@H](CO)NC(=O)c1ccc(Cn2cc(C#CC(=O)NCc3ccc(F)c(OC)c3)c(=O)[nH]c2=O)cc1 | –
52.8% | 12.2% | – | – | – | – | COC(=O)CNC(=O)c1ccc(Cn2cc(C#CC(=O)NCc3ccc(F)c(OC)c3)c(=O)[nH]c2=O)cc1 | –
26.6% | 0.4% | – | – | – | – | COc1cc(CNC(=O)C#Cc2cn(Cc3ccc(C(=O)N[C@H](C)C(=O)O)cc3)c(=O)[nH]c2=O)ccc1F | –
77% | 5.6% | – | – | – | – | COc1cc(CNC(=O)C#Cc2cn(Cc3ccc(C(=O)N[C@H](CO)C(=O)O)cc3)c(=O)[nH]c2=O)ccc1F | –
10.4% | 0.8% | 705 nM | 501 to 832 nM | 14 nM | 7.76 to 15.1 nM | COc1cc(CNC(=O)C#Cc2cn(Cc3ccc(C(=O)N[C@@H](CO)C(=O)O)cc3)c(=O)[nH]c2=O)ccc1F | –
68.6% | 5.1% | – | – | – | – | COc1cc(CNC(=O)C#Cc2cn(Cc3ccc(C(=O)NCC(=O)O)cc3)c(=O)[nH]c2=O)ccc1F | –
15.5% | 2.5% | 751 nM | 490 to 1070 nM | 149 nM | 102 to 195 nM | COC(=O)[C@H](C)NC(=O)c1ccc(Cn2cc(C#CC(=O)NCc3ccc(F)c(OC)c3)c(=O)[nH]c2=O)cc1 | –
